Test results published in the EternaBench riboswitch data.

Test system: MS2 coat protein
Assay: apparent Kd, MS2 coat protein; higher = weaker binding; RNA-MaP array; FMN 200 µM where present
Method in brief: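 Designs were transcribed by stalled E. coli RNA polymerase on Illumina sequencing-chip clusters. They were titrated with SNAP-549-labelled MS2 coat protein from 0.7 or 1.5 nM, doubling to 3 µM, without and then with constant ligand. Buffer: 100 mM Tris-HCl pH 7.5, 80 mM KCl, 4 mM MgCl2, BSA, DTT, yeast tRNA, Tween-20. Green signal was normalised to red-channel RNA signal and control-cluster median Fmax. Apparent Kd is the median of filtered per-cluster binding-curve fits.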

[1] = designed as: ON switch for flavin mononucleotide, no ligand
[2] = ligand present: flavin mononucleotide, designed as: ON switch for flavin mononucleotide
[3] = designed as: OFF switch for flavin mononucleotide, no ligand
[4] = ligand present: flavin mononucleotide, designed as: OFF switch for flavin mononucleotide

Sequence	apparent Kd [1]	apparent Kd [2]	apparent Kd [3]	apparent Kd [4]
GACAGGGAUUCAGGAUAUAUUAGCCGAGGCCGAGUAGAAGGGAAAUCCUGACAUGAGGAUCACCCAUGUCGACCCGCCUUCCUU	50.7 nM	51.9 nM		
AGUGACGAUACAGGAUAUGCUGGACUUUGUCCAGCAGAAGGGUAUUAACAUGAGGAUCACCCAUGUUUCGUCACCAAAUUUAAU	39.5 nM	8.22 nM		
GGUUUGCGGCAGGAUAUCCAUCCGCGGUAUGGUGGAGAAGGGCUGACAUGAGGAUCACCCAUGUGCGUCCUGGG			26.6 nM	38.4 nM
UUGAUUCAUUCCUCCAUAAACAUGAGGAUCACCCAUGUAAGUGAGGAUAUAGUUGGAGUAGUAUACUAGAAGGCACUUAGAUAU			12.3 nM	9.75 nM
CUUGUUUAUGUGAGGAUAUACUGUUAGUAAUGUUUGUAGAAGGUACAUGAGGAUCACCCAUGUUUAUUUAUAUU			19.2 nM	18 nM
GCAUGCAUAGCGAUAUGAUCGAGAGAUCAUGUCGCUAAAUUUAGAAGGACAUGAGGAUCACCCAUGUAGGAUAUGGGAGCAUGA	44.6 nM	11.5 nM		
AGCUAGUCAGGAUAUACGAAAAUGUCCGAAGCUGAGAAGGGACAUGAGGAUCACCCAUGUAGAAGGGACUAGCA			102 nM	264 nM
AAAUCGAGUGUAGGAUAUGCACAGUUUGACCGUGCAGAAGGACACAUGAGGAUCACCCAUGUUAGCUCAUGGGCGGUGACUUAG			92.2 nM	82.2 nM
AGUUCCUCCGCAGGAUAUGUGCUCUUUAUCACAUGAGGAUCACCCAUGUCAGCCUAAACGGCGAGACAGAAGGGUGGUGGUGCC	172 nM	177 nM		
UGCUACGUUUCGUAGCAGUGUCAUCGAGAAGGCCCUGACAUGAGGAUCACCCAUGUUGUUACAUGGGAGGAUAUCGAUGAUACA		5.16 nM		
CAUAUGUGCGGAGGAUAUGGGUGAAUCGGAUCGACAUGAGGAUCACCCAUGUAGCUCUUUGGCAUCUAGAAGGCCGGAUGAACG	25.9 nM	111 nM		
AAUGGCCAAGGAUAUGAGACCUAAAACAUGAGGAUCACCCAUGUGGACUCAGCCGCGUGGUCAGAAGGUGGAACCA			13.8 nM	14.8 nM
GUAGCAUACCAAGGAUAUUCAGGGCUUGGAUAGACAUGAGGAUCACCCAUGUGGCGAAAGCCUAGGGAGAAGGUGGAAUGCUAC	16.7 nM	15.2 nM		
CGGCACCGAGGAUAUACAUGAGGAUCACCCAUGUUUGUUGGGCCCUUAAGAUCUACGUGUAGAAGGUGGGUCGA			131 nM	167 nM
ACAUGAUACAAGAAGGAUGUAUUAGAUUUGAUCAUAGGAUAUUGUUAUAUUGUUUACUCUAAUAACAUGAGGAUCACCCAUGUA	10.7 nM	7.53 nM		
AAUAACAGAGGAUAUACUAUUUUAUGUGUUUAUUGUUUUAAACAUGAGGAUCACCCAUGUAGAAGGCUGAUUAA			69.7 nM	105 nM
UAACAUGUCCGAGGAUAUCUGGAAACAUUUUCAAGAGAAGGCGGACAUGAGGAUCACCCAUGUCUCUCCUCAUCAAAUCCAAGU			8.9 nM	42.3 nM
CGGAUGUGAGGAUAUACAUGAGGAUCACCCAUGUGAGCCAGCUAGAUGACUGGCUCGUGUAGAAGGCACGUCUG			13.5 nM	29.3 nM
UGUUGUUUAGGAUAUACAUGAGGAUCACCCAUGUGACAAAAAUAUUUUACAAAACCAUGUAGAAGGAAAUGGCA			22.3 nM	48.2 nM
CCUAUGUGAGGAUAUGGUGUUGGCCACAAGGAAAAGCUCCUCCAGAAGGCACAUGAGGAUCACCCAUGUCGUGG			21.5 nM	115 nM
ACUAGAUGAGGAUAUGCAUGUUUUCGUGUUCUUCUAGAUUAACAUGAGGAUCACCCAUGUAGAAGGCGUCAUUU			81 nM	118 nM
GGUGCGUGUGUGAGGAUAUGCUGGUCCUUGGCUCGGCAGAAGGCACAUGAGGAUCACCCAUGUGGUGUCGUGCC			22.8 nM	49.8 nM
CUGGAAUACAGACAUGAGGAUCACCCAUGUUUAAGGGAAGCACAGGAUAUGUCGACGCACCAUAGACAGAAGGGUGACUUGCUU	49.4 nM	24.8 nM		
UUAAAUCAUGUAGGAUAUGCAUGGCGAAGCUACGCAGAAGGACAUGAGGAUCACCCAUGUUAUAGCGUCCGAUAAAGGAUGCAA			85.1 nM	225 nM
ACAUACGAUAGUAUGCCUGAGGGCAGAAGGCACAUGAGGAUCACCCAUGUAACGAUCUCUUCAAGUGAGGAUAUGUGCUCAUUG			49.8 nM	52.2 nM
CUUUUGUGAGGAUAUCAGUAGUAAUACAAUAGUAUUACUACUGAGAAGGUACAUGAGGAUCACCCAUGUUCCUC			17.8 nM	21.2 nM
GAGUAGUUGGAAGGAUAUCGAUUGUUAUAGAAUCGAGAAGGUCCUAACAUGAGGAUCACCCAUGUAGGACUAUUCCUGUGUAUC	11.3 nM	9.64 nM		
UUUAUAAAGAUAGGAUAUUGUAUUAUAAUUAAAUAAGAAGGAUCACACAUGAGGAUCACCCAUGUAUGAGGAUCACCCAUGUAU			15.8 nM	14.5 nM
